The target of series [1] is Sodium-dependent dopamine transporter (Homo sapiens) (UniProt Q01959). Briefly: Inhibition of DAT receptor (unknown origin) at 100 nM.
The target in series [2] is Sodium-dependent serotonin transporter (Homo sapiens) (UniProt P31645). The experiment in a line: Inhibition of SERT receptor (unknown origin) at 100 nM.
The target of series [3] is Sodium-dependent noradrenaline transporter (Homo sapiens) (UniProt P23975). As to conditions: dose 10-100 nM.
Series [4] concerns the target Sodium-dependent dopamine transporter (Homo sapiens) (UniProt Q01959). Briefly: Displacement of [3H]BTCP from recombinant human DAT receptor expressed in CHO cells at 10 uM incubated for 120 mins by scintillation counting method. It counts as cell-based. In a few lines:
(§1)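 Radioligand displacement run by a commercial provider, with test compound at 10 μM. Reported as mean ± SD of two independent measurements, each in duplicate.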

The target in series [5] is Sodium-dependent serotonin transporter (Homo sapiens) (UniProt P31645). The experiment in a line: Displacement of [3H]imipramine from recombinant human SERT receptor expressed in CHO cells at 10 uM incubated for 60 mins by scintillation counting method. The series is classed as cell-based. In a few lines:
as §1

Series [6] is described as follows: Drug accumulation in C57BL/6JRJ mouse brain at 5 mg/kg, iv followed by 1 week after washout period treated at 5 mg/kg, po followed by 1 week after washout period treated at 5 mg/kg, po measured after 30 mins. It counts as ADME, organism-based. As to conditions: in vivo, 168 h, time 1 weeks. A digest of the protocol:
(§2)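 The same four C57BL/6JRJ mice (2 male, 2 female) first had i.v. and then oral PK runs, each followed by 1 week washout. They were then gavaged with 5 mg/kg in saline at 5 mL/kg. At 30 min they were decapitated under isoflurane, and blood and tissues were harvested. Tissue levels were quantified by LC-ESI-MS/MS and given as mean ± SD of four mice.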

Series [7] can be described thus: Drug accumulation in C57BL/6JRJ mouse adrenal gland at 5 mg/kg, iv followed by 1 week after washout period treated at 5 mg/kg, po followed by 1 week after washout period treated at 5 mg/kg, po measured after 30 mins. The series is classed as ADME, organism-based. Conditions: in vivo, 168 h, time 1 weeks. In a few lines:
as §2

Series [8] in a line: Acute toxicity in C57BL6/J mouse assessed as piloerection at 1.0 to 10 mg/kg, ip. It counts as organism-based. As to conditions: in vivo, dose 1-10 mg/kg. In a few lines:
(§3)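 Male mice, 12 weeks old, were handled for 10 days and rotarod-trained before dosing. Each received 1.0 or 10 mg/kg i.p. (n = 7) or vehicle, 0.5% DMSO (n = 6), at 1% body-weight volume. Animals were held 40 min in a separate cage, then observed during rotarod, light/dark box and rectal temperature tests for signs of toxicity. Sacrifice was 1 h post-dose.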

The nature of series [9]: Acute toxicity in C57BL6/J mouse assessed as hunched posture at 1.0 to 10 mg/kg, ip. It counts as organism-based. As to conditions: in vivo, dose 1-10 mg/kg. In a few lines:
as §3

Series [10] can be described thus: Acute toxicity in C57BL6/J mouse assessed as convulsions at 1.0 to 10 mg/kg, ip. Conditions: in vivo, dose 1-10 mg/kg. It counts as organism-based. A digest of the protocol:
as §3

The nature of series [11]: Acute toxicity in C57BL6/J mouse assessed as gastrointestinal distress at 1.0 to 10 mg/kg, ip. It counts as organism-based. As to conditions: in vivo, dose 1-10 mg/kg. In a few lines: as §3
Series [12] is described as follows: AUC in C57BL/6JRJ mouse at 5 mg/kg, iv measured up to 24 hrs. As to conditions: in vivo. The series is classed as ADME, organism-based. A digest of the protocol: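 C57BL/6JRJ mice, 8–9 weeks old (2 male, 2 female), received 5 mg/kg (dose based on free salt MW) in 0.9% saline at 5 mL/kg by tail-vein injection after tail warming. Tail-vein blood microsamples (<20 μL) were taken at 5, 15, 30 min and 1, 1.5, 2, 4, 8 and 24 h, quantified by MRM LC-ESI-MS/MS, and reported as mean ± SD of four mice.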

Structures are written as SMILES. The source made the active and inactive calls. No cut-off for these calls is given here.

For orientation: AUC means concentration integrated over time. The low end stands for low exposure, the high end for high exposure.

Sodium-dependent dopamine transporter (Homo sapiens), sequence (Q01959 whole entry): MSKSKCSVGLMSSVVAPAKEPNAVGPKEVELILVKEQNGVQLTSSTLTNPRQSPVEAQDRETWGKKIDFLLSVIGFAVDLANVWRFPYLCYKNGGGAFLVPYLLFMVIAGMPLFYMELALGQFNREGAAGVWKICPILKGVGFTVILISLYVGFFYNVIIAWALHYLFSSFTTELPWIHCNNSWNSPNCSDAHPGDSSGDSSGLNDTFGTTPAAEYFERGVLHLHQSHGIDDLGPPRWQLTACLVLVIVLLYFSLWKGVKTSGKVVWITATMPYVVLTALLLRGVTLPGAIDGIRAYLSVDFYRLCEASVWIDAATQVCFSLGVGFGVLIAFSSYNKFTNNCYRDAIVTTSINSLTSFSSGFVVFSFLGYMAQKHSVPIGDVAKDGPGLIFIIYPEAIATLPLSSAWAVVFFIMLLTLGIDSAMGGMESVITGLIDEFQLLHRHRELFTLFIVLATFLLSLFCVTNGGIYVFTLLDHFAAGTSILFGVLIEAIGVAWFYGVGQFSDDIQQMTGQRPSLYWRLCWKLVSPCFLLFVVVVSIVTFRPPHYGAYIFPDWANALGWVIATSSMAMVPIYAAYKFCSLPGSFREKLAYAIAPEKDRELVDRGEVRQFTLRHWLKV
Sodium-dependent noradrenaline transporter (Homo sapiens), sequence (P23975 whole entry): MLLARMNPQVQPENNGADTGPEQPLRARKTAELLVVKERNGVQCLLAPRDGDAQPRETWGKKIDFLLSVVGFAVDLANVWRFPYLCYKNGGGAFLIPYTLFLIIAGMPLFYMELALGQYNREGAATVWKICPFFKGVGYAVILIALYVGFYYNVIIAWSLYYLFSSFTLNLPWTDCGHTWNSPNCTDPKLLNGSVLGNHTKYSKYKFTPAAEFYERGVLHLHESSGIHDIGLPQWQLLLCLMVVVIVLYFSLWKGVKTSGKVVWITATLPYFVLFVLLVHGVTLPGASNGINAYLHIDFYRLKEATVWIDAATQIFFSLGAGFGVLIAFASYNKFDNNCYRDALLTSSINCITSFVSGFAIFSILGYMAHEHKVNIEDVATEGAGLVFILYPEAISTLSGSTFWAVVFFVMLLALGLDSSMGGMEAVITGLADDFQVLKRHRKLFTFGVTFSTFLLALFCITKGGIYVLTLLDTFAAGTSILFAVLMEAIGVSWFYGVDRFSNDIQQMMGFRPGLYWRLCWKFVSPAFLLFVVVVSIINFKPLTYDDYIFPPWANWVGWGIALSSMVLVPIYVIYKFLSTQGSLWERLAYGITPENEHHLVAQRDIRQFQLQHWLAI
Sodium-dependent serotonin transporter (Homo sapiens), sequence (P31645 whole entry, looked up): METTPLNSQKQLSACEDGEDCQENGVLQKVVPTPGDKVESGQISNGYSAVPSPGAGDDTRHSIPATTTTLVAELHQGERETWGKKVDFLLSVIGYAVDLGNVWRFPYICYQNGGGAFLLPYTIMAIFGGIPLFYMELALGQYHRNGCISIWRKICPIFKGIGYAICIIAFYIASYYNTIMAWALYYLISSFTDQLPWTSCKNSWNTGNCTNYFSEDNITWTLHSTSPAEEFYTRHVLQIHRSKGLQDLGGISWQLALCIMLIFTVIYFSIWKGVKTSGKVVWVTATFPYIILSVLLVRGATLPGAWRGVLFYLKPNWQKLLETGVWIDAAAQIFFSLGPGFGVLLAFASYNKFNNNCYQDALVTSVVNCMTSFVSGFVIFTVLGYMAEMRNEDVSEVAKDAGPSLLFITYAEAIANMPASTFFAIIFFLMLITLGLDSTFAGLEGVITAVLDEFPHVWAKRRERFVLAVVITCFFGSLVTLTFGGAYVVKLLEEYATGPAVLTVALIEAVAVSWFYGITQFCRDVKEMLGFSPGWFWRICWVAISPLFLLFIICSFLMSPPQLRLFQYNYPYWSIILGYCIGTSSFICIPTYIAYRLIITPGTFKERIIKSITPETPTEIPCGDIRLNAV

For the compound `Clc1ccc(CN2CCCC[C@H]3NCC[C@H]32)cc1`, the inhibition entry in series [1], in series [2] and in series [3] was “Active” throughout.
Turning to `Clc1cccc(CN2CCCC[C@H]3NCC[C@H]32)c1`, the inhibition result in series [1], in series [2] and in series [3] was “Active” in each case.
For the compound `c1ccc(CN2CCCC[C@@H]3NCCC[C@H]32)cc1`, the outcome in [4] and in [5] was Active.
With `c1ccc(CN2CCCC[C@H]3NCC[C@H]32)cc1`, the Drug uptake result in series [6] and in series [7] was “Active” throughout. Also, the Activity entry in [8], in [9], in series [10] and in series [11] was “Non-toxic” each time. Besides, the area under the curve (AUC) in series [12] was 47948 ng·min/mL.
Consider `Fc1cccc(CN2CCCC[C@H]3NCC[C@H]32)c1`, for which the inhibition entry in series [1], in series [2] and in [3] was “Active” in each case.
Regarding `Clc1cc(Cl)cc(CN2CCCC[C@H]3NCC[C@H]32)c1`, the inhibition entry in [1], in series [2] and in series [3] was “Active” in each case.
Take `c1ccc(CN2CCCC[C@H]3NCCC[C@H]32)cc1`: the result in [4] and in [5] was Active.
With `c1ccc(CN2CCCC[C@@H]3NCCCC[C@H]32)cc1`, the outcome in [4] and in [5] was Active.
Take `Brc1cccc(CN2CCCC[C@H]3NCC[C@H]32)c1`: the inhibition result in series [1], in [2] and in [3] was “Active” each time.
For `Clc1cccc(CN2CCCC[C@H]3NCC[C@H]32)c1Cl`, the inhibition result in series [1], in [2] and in series [3] was “Active” in each case.
As for `Clc1ccccc1CN1CCCC[C@H]2NCC[C@H]21`, the inhibition entry in [1], in series [2] and in series [3] was “Active” each time.
